Shown are actives, neighbours in structure and some others; about 3.7% of the full set was active somewhere.
MC4R antagonist: antagonists of human melanocortin 4 receptor (MC4R) | P32245 | MC4R-expressing cells, MTII-stimulated cAMP, LANCE TR-FRET | inhibition, % at 6.5 µM | actives 0.48% (n = 360,000) | AID 540295;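 active = inhibition above its plate's cutoff, the mean of tested wells on that plate plus 3 SD, cut at about 29% in these data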
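system = U2OS cells with stable human MC4R expression | also added = Melanotan II challenge after compound preincubation | dosing = one concentration, 6.5 µM nominal | incubation = compound 30 min, challenge 1 h, detection 1 h | measured by = TR-FRET with Eu-cAMP and labeled anti-cAMP, 671 nm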
Granule exo inh: blocks lytic granule exocytosis | inhibition, % at 10 µM | actives 0.66% (n = 360,000) | TALL-104 LAMP-1 surface exposure, flow cytometry; cells stimulated with thapsigargin and PMA;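 active = inhibition above about 55%, limit read from the data; inconclusive = no clear call, values can overlap the other calls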
EBI2 antag: EBI2 (human) antagonism; EBI2 beta-arrestin recruitment, luminescence, 7a,25-OHC stimulated; AID 651636; actives 0.81% (n = 360,000); P32249; inhibition, % at 5 µM; in the data active = inhibition above about 38%;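 note: enzyme fragment complementation signal reports receptor beta-arrestin coupling in cells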
Target sequence (P32249 whole entry, looked up, the tested form may be a part): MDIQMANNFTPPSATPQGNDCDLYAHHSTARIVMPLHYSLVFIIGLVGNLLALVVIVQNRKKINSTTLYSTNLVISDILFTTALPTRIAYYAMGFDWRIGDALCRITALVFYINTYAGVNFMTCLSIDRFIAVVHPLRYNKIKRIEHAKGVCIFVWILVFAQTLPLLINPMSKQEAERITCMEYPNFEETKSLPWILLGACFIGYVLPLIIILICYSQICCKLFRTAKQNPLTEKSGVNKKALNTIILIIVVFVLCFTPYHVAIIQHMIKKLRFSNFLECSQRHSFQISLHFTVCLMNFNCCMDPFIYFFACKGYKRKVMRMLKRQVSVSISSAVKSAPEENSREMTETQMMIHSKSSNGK
MC4R ag barr: activates human MC4R beta-arrestin recruitment. P32245. U2OS MC4R beta-arrestin complementation, luminescence; percent of melanotan II response, DMSO zero. activation, % at 8.9 µM. actives 0.98% (n = 360,000);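 active = activation above a per-plate cutoff, the mean activation of sample wells on that plate plus 3 SD, cut at about 8% in these data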
Myeloid diff MLP: compounds promoting myeloid differentiation. ER-HoxA9 myeloid progenitors, lysozyme-GFP differentiation, flow cytometry. calls only at 10 µM. actives 1% (n = 360,000). AID 624256;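 active = normalized GFP-positive differentiation at or above the plate's own cutoff, the solvent-only control mean plus 3 SD; inconclusive = no clear call, values can overlap the other calls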;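 note: cells exposed to compound for four days before flow analysis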
EBI2 antag conf: confirmation of human EBI2 receptor antagonists; shares compounds with EBI2 antag; EBI2 beta-arrestin luminescence, 7a,25-OHC antagonism; inhibition, % at 5 µM; actives 29% (n = 2,400); AID 651997;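 active = inhibition of at least 50%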
EBI2 ag: activates EBI2, counter-screen for EBI2 antagonists | shares compounds with EBI2 antag | EBI2-expressing cells, agonist mode, luminescence, 60 min; 0% vehicle, 100% 7α,25-dihydroxycholesterol control | activation, % at 5 µM | 2,400 tested, under 10 active;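 active = activation of at least 50%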
bGal cs: counter-screen for EBI2 antagonists: E. coli beta-galactosidase inhibition; AID 652176; actives 1% (n = 2,400); inhibition, % at 5 µM; shares compounds with EBI2 antag; purified beta-galactosidase, luminescent Galacton Star, 15 min;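 active = replicate-average signal at least 3 plate SD below neutral wells, shown as high inhibition, flagging enzyme-inhibiting false positives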;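 note: higher means stronger loss of beta-gal luminescence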
A number is an active result; - = inactive; ? = inconclusive; . = no result given.

SMILES	MC4R antagonist	Granule exo inh	EBI2 antag	MC4R ag barr	Myeloid diff MLP	EBI2 antag conf	EBI2 ag	bGal cs
COC(=O)C[C@@H]1C=C[C@@H](NS(=O)(=O)c2ccc(OC)cc2)[C@@H](CO)O1	.	-	-	.	-	.	.	.
CCCCN(C(=O)c1cc2c(s1)CCCCC2)c1c(N)n(CC(C)C)c(=O)[nH]c1=O	-	-	-	-	-	.	.	.
C=C(C)COc1ccc(-c2[nH]ncc2Oc2ccc(OC)cc2)c(O)c1	-	-	-	-	-	.	.	.
CC(C)(C)OC(=O)CNC(=O)c1[nH]cnc1C(=O)Nc1ccc(CNC(=O)OC(C)(C)C)cc1	-	-	-	-	?	.	.	.
COc1cc2c(cc1OC)/C(=C/C(=O)OCc1ccccc1)OC2	.	-	-	.	-	.	.	.
COCc1cc(CN2CCN(CCc3ccccc3)C(CCO)C2)ccc1OC (stereo not given)	-	-	-	-	-	.	.	.
CC(C)C[C@@H](CN1CCC[C@@H]1CN1C(=S)NC[C@@H]1Cc1ccc(O)cc1)N1C[C@H](Cc2ccc(O)cc2)N(CCc2ccccc2)C1=S	.	-	74	.	-	-	-	-
Cc1ccc(NS(=O)(=O)c2ccc(C)c(NC(=O)c3ccc(S(=O)(=O)N4CCCCCC4)cc3)c2)c(C)c1	-	-	-	-	-	.	.	.
CC(C)C(=O)N[C@@H]1c2ccccc2CC[C@@H]1O	-	-	-	-	-	.	.	.
COc1ccc(N2CCN(C(=O)CN3c4cccc5cccc(c45)S3(=O)=O)CC2)cc1	-	-	-	-	-	.	.	.
O=C1N/C(=N/c2ccccn2)SC1Cc1ccccc1 (stereo not given)	-	-	-	-	-	.	.	.
Clc1ccc(-c2nnnn2-c2ccc(Cl)c(Cl)c2)cc1Cl	-	-	49	-	-	-	-	-
COc1ccc(N2CCN(S(=O)(=O)c3cn(C)cn3)CC2)cc1	-	-	-	-	-	.	.	.
COc1ccc(OCCN2CCC(C(=O)NC(c3ccccc3)c3ccc4ccccc4n3)CC2)cc1 (stereo not given)	-	-	49	-	-	-	-	-
COc1ccc(C(=S)N2CCOCC2)cc1OC(=O)c1ccccc1	-	-	-	-	-	.	.	.
Cc1cc(NCc2ccccn2)n2ncc(-c3ccccc3)c2n1	-	-	-	-	-	.	.	.
Cc1cc(C)c2cc(C(=O)N3CCC(C(=O)c4ccc(F)cc4)CC3)[nH]c2c1	-	-	89.9	-	-	83.7	-	-
COC(=O)C(=Cc1ccc(OCc2ccc([N+](=O)[O-])cc2)c(OC)c1)C(=O)OC	-	-	57	-	.	67	-	-
O=C(NCCc1ccccc1)c1ccc(CS(=O)Cc2ccc(Cl)cc2)o1 (stereo not given)	-	-	60	-	-	-	-	-
CCOc1ccc(-c2nc(N)ncc2Oc2cccc(OC)c2)c(O)c1	-	-	47.1	-	-	-	-	-
Cc1cccc(C)c1N(CC(=O)Nc1cc(Cl)ccc1Oc1ccccc1)S(C)(=O)=O	-	-	47	-	-	-	-	-
COc1ccc(CCNc2ccc(C)cc2)cc1	-	-	54	-	-	-	-	-
COc1ccc(NC(=S)NN(C)C(=S)Nc2ccc(OC)cc2)cc1	-	-	67	-	?	-	-	-
O=c1c2cc([N+](=O)[O-])ccc2sn1-c1ccccc1	-	-	-	-	-	.	.	.
CCOc1ccc(C2CC(=O)c3c([nH]c(C(=O)OC)c3C)C2)cc1OC (stereo not given)	-	-	-	-	-	.	.	.
SMILES	MC4R antagonist	Granule exo inh	EBI2 antag	MC4R ag barr	Myeloid diff MLP	EBI2 antag conf	EBI2 ag	bGal cs
O=C(Nc1ccc(Cl)cc1)N1CCC(c2ccccc2)C1 (stereo not given)	-	-	87	-	-	55	-	-
Cc1ccc(-c2nnc(/C=C/c3ccccc3)o2)cc1	-	-	49	-	-	-	-	-
Cc1ccc(/C=N/NC(=O)Cc2cccn2C)cc1	-	-	46	-	-	-	-	-
COc1ccc(OCC(=O)N2CCN(c3nnc(-c4ccccc4)c4ccccc34)CC2)cc1	-	-	92	-	-	80	-	-
COc1ccc(/C=N/n2cnc3c(sc(=S)n3-c3ccccc3)c2=O)cc1	-	-	51	-	-	-	-	-
CC(C)C[C@@H](CN1CCC[C@@H]1CN1C(=S)NC[C@@H]1Cc1ccccc1)N1C[C@H](Cc2ccc(O)cc2)N(CCc2ccccc2)C1=S	.	-	37	.	-	-	-	-
CN(Cc1nc(Cc2cccc(C(F)(F)F)c2)no1)C1CC(C)(C)NC(C)(C)C1	-	-	-	-	-	.	.	.
COc1ccc(S(=O)(=O)Nc2cccc3c2O[C@H](CN(C)Cc2ccc(Cl)c(Cl)c2)[C@@H](C)CN([C@H](C)CO)C3=O)cc1	-	-	60.5	-	-	59.5	-	-
CNC(=S)NC1CC2CCCC(C1)N2Cc1ccco1 (stereo not given)	-	-	-	-	-	.	.	.
COc1ccc(NC(=O)c2ccc(OC(=S)N(C)c3ccc(OC)cc3)cc2)cc1	-	-	86	-	-	74	-	-
c1ccc(Cc2nn3c(COc4ccccc4)nnc3s2)cc1	-	-	60	-	-	-	-	-
CCOc1ccc2nc(NC(=O)CN3C(=O)NC4(CCCC4)C3=O)sc2c1	-	-	-	-	-	.	.	.
CCOC(=O)CN(C(=O)CSc1nnc(CNc2ccc(C)cc2C)o1)c1ccccc1	-	-	45	-	-	-	-	-
CC(=O)Nc1ccc(NC(=O)C2CCN(c3ccc(C(F)(F)F)cn3)CC2)cc1	-	-	-	-	-	.	.	.
O=C(Nc1cnn(Cc2ccc(Cl)c(Cl)c2)c1)C12CC3CC(CC(C3)C1)C2	-	-	42	-	-	-	-	-
CSc1ccc(/C=N/NC(=O)CN2CCN(Cc3ccccc3)CC2)cc1	-	-	50	-	-	-	-	-
Cc1cc(N2CCN(C)CC2)nc2ccc(NC(=S)N3CCN(c4cccc(Cl)c4)CC3)cc12	-	-	-	-	-	.	.	.
O=C(Nc1cccc(S(=O)(=O)N2CCCCCC2)c1)C1CCN(C(=O)c2ccc(Cl)cc2)CC1	-	-	52.1	-	-	-	-	-
Cc1cc2nc(-c3ccc(SCc4ccc(C#N)cc4)nc3)[nH]c2cc1C	-	-	56	-	-	-	-	-
Cc1ccc(S(=O)(=O)N2CCC(C(=O)OCC(=O)N3CCCC(C)C3)CC2)cc1C (stereo not given)	-	-	-	-	-	.	.	.
COC(=O)C1=C(C)N=C2SCCC(=O)N2C1c1cccs1 (stereo not given)	-	-	-	-	-	.	.	.
CCCCn1nnnc1C(c1cc2ccccc2o1)N1CCN(C/C=C/c2ccccc2)CC1 (stereo not given)	.	-	62	.	-	-	-	-

Screening data as filed in PubChem BioAssay.
